Most compounds without a hit are left out; they make up all but 2.3% or so of the library.
TRPC4 potent – allosteric potentiators of mouse TRPC4 channel; Q9QUQ5; HEK293 TRPC4beta/mu-opioid, DAMGO EC20, Fluo-4 Ca2+ flux; active compounds read high; B-score at 10 µM; hit rate 0.42% among 310,000; AID 2227;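 active = B-score of calcium response area above 5 SD of library B-scores, with initial fluorescence ratio within 5 SD of library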;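 also: B-score of integrated fluorescence ratio over time as area under calcium response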
TRPC6 activator – mouse TRPC6 channel activation. Q61143. HEK293-TRPC6 membrane potential dye fluorescence; active compounds read high. B-score at 10 µM. hit rate 0.13% among 310,000;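 active = B-score of the integrated fluorescence ratio above library mean plus 3 SD, and starting fluorescence ratio within library mean plus 5 SD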;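 also: higher score means more depolarization so channel activation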
Target sequence (Q61143 whole entry, looked up): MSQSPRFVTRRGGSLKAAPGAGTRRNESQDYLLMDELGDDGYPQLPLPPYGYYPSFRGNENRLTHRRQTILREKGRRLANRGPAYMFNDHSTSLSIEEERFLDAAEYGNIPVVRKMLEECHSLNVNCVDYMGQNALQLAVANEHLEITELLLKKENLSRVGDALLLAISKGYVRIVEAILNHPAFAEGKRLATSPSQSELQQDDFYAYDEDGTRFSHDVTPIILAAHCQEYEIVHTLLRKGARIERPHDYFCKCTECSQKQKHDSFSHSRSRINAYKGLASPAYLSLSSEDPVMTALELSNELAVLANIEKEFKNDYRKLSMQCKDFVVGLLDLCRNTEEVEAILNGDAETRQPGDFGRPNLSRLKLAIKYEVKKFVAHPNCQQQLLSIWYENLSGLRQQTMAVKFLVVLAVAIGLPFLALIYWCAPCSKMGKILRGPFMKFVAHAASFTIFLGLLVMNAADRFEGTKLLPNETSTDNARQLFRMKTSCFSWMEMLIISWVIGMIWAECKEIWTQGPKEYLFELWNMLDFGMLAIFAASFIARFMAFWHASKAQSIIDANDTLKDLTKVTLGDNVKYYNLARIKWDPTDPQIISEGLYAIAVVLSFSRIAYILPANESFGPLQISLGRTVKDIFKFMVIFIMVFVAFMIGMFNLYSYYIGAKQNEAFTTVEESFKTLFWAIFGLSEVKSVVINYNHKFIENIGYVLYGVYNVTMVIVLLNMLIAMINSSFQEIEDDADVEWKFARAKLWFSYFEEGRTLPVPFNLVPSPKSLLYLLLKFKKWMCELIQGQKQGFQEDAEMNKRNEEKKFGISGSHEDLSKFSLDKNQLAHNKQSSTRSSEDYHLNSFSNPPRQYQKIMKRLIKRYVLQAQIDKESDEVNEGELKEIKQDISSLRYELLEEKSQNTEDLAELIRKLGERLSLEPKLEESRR
TRPC4 block – blocks the mouse TRPC4 cation channel | Q9QUQ5 | HEK293 TRPC4beta/mu-opioid, DAMGO-evoked Fluo4 calcium flux; active compounds read low | B-score at 10 µM | hit rate 0.39% among 300,000;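 active = B-score over 3 SD under the library average, no early fluorescence shift, positive overall ratio signal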
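test system = HEK293 cells with stable TRPC4beta plus mu-opioid receptor expression | detection = Fluo4 Ca2+ flux fluorescence | read-out = integrated fluorescence ratio relative to baseline, converted to per-well B score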
TRPC4 agonist – opens the mouse TRPC4 cation channel; Q9QUQ5; HEK293 TRPC4beta/mu-opioid, Fluo4 calcium fluorescence; active compounds read high; B-score at 10 µM; hit rate 0.49% among 310,000;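 active = B-score above 5 SD of library B-scores, and initial fluorescence ratio not above library mean plus 5 SD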;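 also: positive B-score marks a calcium rise read as TRPC4 activation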
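Assay system: HEK293 cells stably co-expressing mouse TRPC4beta and mu-opioid receptor / Timing: Fluo4 dye loading 45 min at room temperature, 110 s recording / Signal: Fluo4 calcium-sensitive dye fluorescence, kinetic, 1 Hz baseline / Read-out: integrated baseline-normalised fluorescence ratio, converted to per-well B score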
TRPC6 inhibitor – mouse TRPC6 channel inhibition | AID 2553 | hit rate 1.1% among 310,000 | HEK293-TRPC6, membrane potential dye, ACh-evoked depolarization; active compounds read low | Q61143 | B-score at 10 µM;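 active = B-score under library mean minus 3 SD, initial fluorescence not abnormally high, positive integrated signal ratio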;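 also: B-score derived from integrated fluorescence ratio over the kinetic read; more negative B-score means stronger inhibition of depolarization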
TRPC4 sel inh 2 – mouse TRPC4 off-target activity of TRPC6 inhibitors, second screen. shares compounds with TRPC6 inhibitor. HEK293 TRPC4/MOR, membrane potential dye fluorescence; channel activated by saturating DAMGO dose. inhibition, % at 10 µM. hit rate 42% among 920. AID 2776;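 active = compounds whose fluorescence signal differed from control wells by over 3 SD, either direction, in both duplicate plates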
TRPC4 spec – selectivity of TRPC6 inhibitors: effect on mouse TRPC4; shares compounds with TRPC6 inhibitor; HEK293 TRPC4/mu-opioid, membrane potential fluorescence; activity change, negative = inhibition, % at 10 µM; hit rate 61% among 920;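 active = rise or fall in signal beyond 3 SD of buffer-only wells in both replicate plates, either sign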;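 also: integrated kinetic ratio of fluorescence range over baseline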
HEK293 MPD ctr 2-1 – parental HEK293 nonspecific activity of TRPC6 inhibitors, second screen. shares compounds with TRPC6 inhibitor. parental HEK293 membrane potential dye fluorescence; maximal acetylcholine challenge after compound addition. signal change vs control, % at 10 µM. hit rate 31% among 920;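 active = membrane potential signal moving either way by over 3 SD of the maximum-effect control, in both duplicate plates, meaning non-specific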
HEK293 MPD ctr-1 – counter-screen for TRPC6 inhibitors: effect in parental HEK293 cells; hit rate 60% among 920; AID 2780; parental HEK293 membrane potential dye fluorescence; membrane potential signal change, % at 10 µM; shares compounds with TRPC6 inhibitor;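 active = membrane potential signal shifting up or down by more than 3 SD of buffer-only wells, on both duplicate plates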
HEK293 MPD ctr-2 – counter-screen for TRPC6 modulators: effect in parental HEK293 cells | membrane potential dye fluorescence | hit rate 51% among 2,400 | membrane potential signal change, % at 10 µM | shares compounds with TRPC6 inhibitor | AID 488924;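 active = membrane potential signal moves up or down beyond 5 SD from buffer-only wells, on both duplicate plates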
HEK293 MPD ctr 2-2 – second counter-screen for TRPC6 modulators: effect in parental HEK293 cells | shares compounds with TRPC6 inhibitor | membrane potential dye fluorescence; after compound, maximal acetylcholine stimulation | inhibition, % at 10 µM | hit rate 14% among 2,400;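 active = membrane potential signal drops by more than 5 SD from the mean control signal, in both duplicate plates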;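 also: plate controls were acetylcholine ECmax control wells for no effect and buffer only wells for full effect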
TRPC4 ctr mod – mouse TRPC4 off-target activity of TRPC6 modulators. shares compounds with TRPC6 inhibitor. HEK293 TRPC4/mu-opioid, membrane potential fluorescence. percent change from control (negative = decrease, positive = increase), % at 10 µM. hit rate 69% among 2,400;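 active = membrane potential signal moved up or down beyond 5 SD of buffer control wells, in both duplicate plates, actives on both sides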;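 also: plate controls were assay buffer wells for no effect and DAMGO maximal-effect wells for full effect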
TRPC4/MOR inh 2 – second check of whether TRPC6 modulators also affect mouse TRPC4; shares compounds with TRPC6 inhibitor; HEK293 TRPC4/mu-opioid, membrane potential dye fluorescence; stimulated with maximal-effect DAMGO; inhibition, % at 10 µM; hit rate 55% among 2,400; AID 488928;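 active = drop in membrane potential signal beyond 5 SD of the control wells in both duplicate plates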;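 also: TRPC4 counter screen for TRPC6 hits run under conditions tuned for TRPC6 not TRPC4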
TRPC6 inh conf – mouse TRPC6 inhibitor confirmation. shares compounds with TRPC6 inhibitor. HEK293-TRPC6, membrane potential dye, ACh-evoked depolarization. inhibition, % at 10 µM. hit rate 43% among 3,300. AID 488960;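 active = fluorescence ratio falls more than 5 SD below the full-stimulation control mean, in both duplicate runs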;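 also: integrated fluorescence ratio of peak minus minimum over baseline after agonist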
TRPC6 act confirm – confirmation of mouse TRPC6 activators; shares compounds with TRPC6 inhibitor; HEK293-TRPC6 membrane potential dye fluorescence, FDSS; activation, % at 10 µM; hit rate 11% among 2,800; AID 488961;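 active = ratio signal rise beyond 5 SD above unstimulated control wells' mean, seen in both duplicate runs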;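 also: plate controls were buffer EC0 wells for no effect and acetylcholine ECmax response for full effect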
* hit, by the source's call; i = inactive; x = no result given.

SMILES | TRPC4 potent | TRPC6 activator | TRPC4 block | TRPC4 agonist | TRPC6 inhibitor | HEK293 MPD ctr-2 | HEK293 MPD ctr 2-2 | TRPC4 ctr mod | TRPC4/MOR inh 2 | TRPC6 inh conf | TRPC6 act confirm | others
C=Cn1cc[n+](CC(=O)c2ccc(OC)cc2)c1 | i | i | i | i | i | x | x | x | x | x | x
COc1ccc(OC2CCN(S(=O)(=O)c3ccc(C(C)=O)cc3)CC2)cc1 | i | i | i | i | i | x | x | x | x | x | x
COc1ccc(-c2cnc(NCc3cc4c(cc3[N+](=O)[O-])OCO4)n2C)cc1 | i | i | i | i | -5.6* | i | i | i | 44%* | i | i
Cc1ccc(CN2CCN(c3ccccc3)CC2)o1 | i | i | i | i | i | x | x | x | x | x | x
COc1ccc(S(=O)(=O)Cc2ccc(C(=O)NCc3ccccc3OC)o2)cc1 | i | i | i | i | i | x | x | x | x | x | x
CC(=O)c1ccc(NC2=C(N3CCOCC3)C(=O)c3ccccc3C2=O)cc1 | i | i | i | i | i | x | x | x | x | x | x
NC(=O)CCN1CCN(Cc2nc(C(c3ccccc3)c3ccccc3)no2)CC1 | i | i | i | i | -7.9* | x | x | x | x | i | i | TRPC4 sel inh 2=i;TRPC4 spec=i;HEK293 MPD ctr 2-1=i;HEK293 MPD ctr-1=i
COc1ccccc1NC(=O)CCN1C(=O)C2CC=CCC2C1=O (centres undefined) | i | i | i | i | i | x | x | x | x | x | x
CN1CCC(=C2c3ccccc3C=Cc3ccccc32)CC1 | i | i | i | i | -5.5* | 150%* | 76%* | 23%* | 54%* | 75%* | x
CN(CCO)c1cc(NCCCN2CCC(Cc3ccccc3)CC2)c2nonc2c1[N+](=O)[O-] | i | i | i | i | i | x | x | x | x | x | x
Cc1c(F)cccc1NS(=O)(=O)c1ccc2c(c1)c(C)cc(=O)n2C | i | i | i | i | -6.8* | x | x | x | x | i | i | TRPC4 sel inh 2=i;TRPC4 spec=i;HEK293 MPD ctr 2-1=i;HEK293 MPD ctr-1=i
COc1ccc(CC(=O)Oc2ccccc2Cl)cc1S(=O)(=O)N1CCOCC1 | i | i | i | i | i | x | x | x | x | x | x
CCCCC(O)(CCN1CCOCC1)c1ccc(Cl)cc1 (centres undefined) | i | i | i | i | -8.9* | x | x | x | x | 65%* | i | TRPC4 sel inh 2=i;TRPC4 spec=8.8%*;HEK293 MPD ctr 2-1=30%*;HEK293 MPD ctr-1=5.8%*
CCCCCCC(=O)N1CCC(c2nc3c(nnn3Cc3ccccc3Cl)c(=O)[nH]2)CC1 | i | 14* | i | i | -11* | 131%* | i | 22%* | i | 74%* | 127%*
C=CCn1c(O)c(C2=c3ccccc3=NC2=O)sc1=Nc1ccc(O)cc1 | i | i | i | i | -8* | x | x | x | x | 55%* | i | TRPC4 sel inh 2=i;TRPC4 spec=-15%*;HEK293 MPD ctr 2-1=i;HEK293 MPD ctr-1=-138%*
CCCOc1ccc(C(=O)CCN2CCCCC2)cc1 | i | i | i | i | -5.4* | 150%* | i | 24%* | i | i | x
COc1cc(/C=C(\C#N)C(=O)NCCc2ccccc2)cc(OC)c1O | i | 14* | x | i | i | 394%* | i | 72%* | i | i | 68%*
Cc1nc(-c2ccc(-n3nncc3-c3ccco3)cc2)cs1 | i | i | i | i | i | x | x | x | x | x | x
O=C(c1ccco1)N1CCN(S(=O)(=O)c2ccc(Br)cc2)CC1 | i | i | i | i | i | x | x | x | x | x | x
CN(C)c1ccc(NC(=O)C2CCCN(S(=O)(=O)c3ccccc3)C2)cc1 (centres undefined) | i | i | i | i | i | x | x | x | x | x | x
CC[n+]1c(/C=C2/C=C(C)CC(C)C2)sc2ccccc21 (centres undefined) | i | i | i | i | i | x | x | x | x | x | x
O=C(Nc1ccc(F)cc1)c1ccccc1Oc1ccc(C(F)(F)F)cc1[N+](=O)[O-] | i | i | i | i | -5.3* | i | i | i | 35%* | i | i
O=C(OCCOc1cccc(Cl)c1)c1ccc2ncsc2c1 | i | i | i | i | i | x | x | x | x | x | x
C#CCn1cc(/C=N/Nc2nc3ccccc3[nH]2)c2ccccc21 | i | i | i | i | -7.8* | -190%* | 80%* | -40%* | 91%* | 74%* | i
Cc1ccnc(SCCn2c(N3CCN(Cc4ccccc4)CC3)nc3c2c(=O)[nH]c(=O)n3C)n1 | i | i | i | i | -10* | -340%* | 71%* | -61%* | 57%* | 59%* | i
SMILES | TRPC4 potent | TRPC6 activator | TRPC4 block | TRPC4 agonist | TRPC6 inhibitor | HEK293 MPD ctr-2 | HEK293 MPD ctr 2-2 | TRPC4 ctr mod | TRPC4/MOR inh 2 | TRPC6 inh conf | TRPC6 act confirm | others
NC1=NC(=Nc2ccc(Br)cc2)c2ccccc21 | i | i | i | i | -5* | i | i | -17%* | 40%* | i | i
COc1cc(/C=C/c2ccc3c([N+](=O)[O-])cccc3n2)ccc1OCC(=O)O | i | i | i | i | i | x | x | x | x | x | x
COc1ccccc1OCC(=O)OCC(=O)Nc1sccc1C(N)=O | i | i | i | i | -5.4* | i | i | i | i | i | i
Oc1ccccc1CN1CCCC(N2CCc3ccccc3C2)C1 (centres undefined) | i | i | i | i | i | x | x | x | x | x | x
Cc1cccc(OCC(=O)Nc2ccc(S(=O)(=O)N3CCN(C)CC3)cc2)c1 | i | i | i | i | i | x | x | x | x | x | x
COC(=O)c1ccc(-c2noc(CN3CCCCC3c3nccn3C)n2)cc1 (centres undefined) | i | i | i | i | -5.1* | 164%* | i | 38%* | 36%* | 43%* | x

Compound activity from PubChem.
